Assay results: article PMC4383763 (Journal of clinical pharmacology, 2013)

Tests used:
[1] = tested on: APAP-induced liver injury in mice; conditions: cited from earlier work; for effect of drug vehicles on APAP-induced liver injury: mouse model
[2] = tested on: Cultured hepatocytes; conditions: in the presence of PG; cited from earlier work
[3] = assumed for the prediction, no reference given; cited from earlier work
[4] = Plasma propylene glycol concentration by GC-FID after APAP preparation; type: in vivo, human
Summary of the method: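 Crossover in volunteers given tablet or liquid APAP formulations (liquid contains 5% v/v PG), 15 mg/kg orally after a 1 h fast, on separate visits. Blood held refrigerated ≤24 h, then plasma separated by centrifugation and stored at -80 °C. PG was measured by GC-FID, first in 0–120 min samples from three subjects, then in all 30 min samples. LOD 5.0 mg/dL.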

[5] = tested on: CYP2E1; conditions: cited from earlier work
[6] = subjects who received 2 months of cimetidine; cited from earlier work

CC(O)CO (stereo not drawn) [PG, propylene glycol]
hepatocellular damage following a toxic APAP dose ([1]; mice pretreated with the substance): reduced hepatocellular damage | effect of drug vehicles on APAP-induced liver injury [1]: protective | susceptibility of cultured hepatocytes to APAP-induced necrosis [2]: less susceptible | volume of distribution of PG [3]: 0.58 L/kg | maximum PG concentration in plasma ([4]; 30-minute samples after liquid preparation): 9.1 mg/dL | PG detected in 30-minute samples ([4]; following ingestion of the liquid preparation, limit of detection 5.0 mg/dL): 9 out of 15 | PG detected in samples ([4]; solid group, limit of detection 5.0 mg/dL): none | type of CYP2E1 inhibition [5]: competitive inhibitor

CN/C(=N/CCSCc1nc[nH]c1C)NC#N [cimetidine]
urinary APAP-mercapturate following therapeutic APAP dosing [6]: decreased

CN(C)C=O [dimethylformamide]
effect of drug vehicles on APAP-induced liver injury [1]: protective

C[S+](C)[O-] [dimethylsulfoxide]
effect of drug vehicles on APAP-induced liver injury [1]: protective

CCO [ethanol]
effect of drug vehicles on APAP-induced liver injury [1]: protective
